Data reported in ChEMBL document CHEMBL1128458, “Synthesis and anticonvulsant activity of enaminones. 3. Investigations on 4'-, 3'-, and 2'-substituted and polysubstituted anilino compounds, sodium channel binding studies, and toxicity evaluations” (J Med Chem, 1995).

Legend:
Mus musculus [1] = assay: Anticonvulsant activity; 3 indicates no activity at doses up to and including 300 mg/kg in mice.; assay type: functional
In short: (§1)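 Phase I screen in CF1 mice: compound suspended in 0.5% aqueous methylcellulose, given ip at 30, 100 and 300 mg/kg; MES, scMet and rotorod toxicity read at 30 min and 4 h. Class 1 = activity at 100 mg/kg or less; 2 = activity above 100 mg/kg; 3 = none up to 300 mg/kg.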

Mus musculus [2] = assay: Anticonvulsant activity was determined in mice; 1 indicates 100 mg/kg or less; assay type: functional; in short: as §1
Mus musculus [3] = assay: Anticonvulsant activity was determined; 2 indicates at doses greater than 100 mg/kg in mice; assay type: functional; in short: as §1
Rattus norvegicus [4] = assay: Anticonvulsant activity was determined; 2 indicates at doses greater than 100 mg/kg in rat; assay type: functional
[5] = biological target: Sodium channel alpha subunits; brain (Types I, II, III) (Rattus norvegicus, UniProt P04775+P04774+P08104); assay: Inhibition of [3H]BTX-B binding to neurotoxin site 2 of sodium channel of rat cerebral cortex synaptoneurosomes; assay type: tissue-based
In short: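 Synaptoneurosomes from rat cerebral cortex were incubated with [3H]BTX-B (2.0 nM final) in HEPES, pH 7.4 at 25 °C, with 130 mM choline chloride, at 37 °C for 45 min. Reactions were stopped by rapid vacuum filtration onto glass fibre filters, and bound radioactivity was compared with control. IC50 was read from log concentration (10–800 µM) versus percent specific binding.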

Rattus norvegicus [6] = organism: Rattus norvegicus; assay: Effective dose for anticonvulsant activity determined in rats using MES test procedure. (Phase VIA); assay type: functional
In short: (§2)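 Phase VIA oral dosing in male Sprague–Dawley rats; MES and scMet ED50 and TD50 in mg/kg, each read at the time of peak effect; range in parentheses.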

Rattus norvegicus [7] = assay: Change in kidney weight on day 2 in male rats after ip administration of 100 mg/kg; expressed as kidney weight (g/100 g of body weight); assay type: functional; settings: route intraperitoneal
In short: (§3)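 Male Fischer 344 rats (200-245 g), four per group, housed singly in metabolism cages; day 0 control values taken, then a single ip dose of 100 mg/kg or vehicle (25% DMSO in corn oil). Pair-fed controls. Urine volume measured at 24 h intervals. At 48 h, under ether, blood drawn from the dorsal aorta; plasma assayed for ALT/GPT and BUN; kidney and liver weighed. Means ± SE.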

Rattus norvegicus [8] = assay: Change in the blood urea nitrogen concentration on day 2 determined in male rats after ip administration of 100 mg/kg; Expressed as blood urea nitrogen concentration (mg %); assay type: functional; settings: route intraperitoneal; in short: as §3
Rattus norvegicus [9] = assay: Change in the blood urea nitrogen concentration on day 0 determined in male rats after ip administration of 100 mg/kg; Expressed as blood urea nitrogen concentration (mg %); assay type: functional; settings: route intraperitoneal; in short: as §3
Rattus norvegicus [10] = assay: Urine volume collected for biochemical tests after an ip dose of 100 mg/kg at 0 day in male rats.; assay type: functional; settings: route intraperitoneal; in short: as §3
Rattus norvegicus [11] = assay: Effective dose for anticonvulsant activity determined in rats using subcutaneous Met test procedure. (Phase VIA); assay type: functional; settings: sc; in short: as §2
Rattus norvegicus [12] = assay: ALT/GPT activity in male rats on day 2 after ip administration of 100 mg/kg.; assay type: functional; settings: route intraperitoneal; in short: as §3
Rattus norvegicus [13] = assay: Urine volume collected for biochemical tests after an ip dose of 100 mg/kg at day 1 in male rats.; assay type: functional; settings: route intraperitoneal; in short: as §3
Rattus norvegicus [14] = assay: Urine volume collected for biochemical tests after an ip dose of 100 mg/kg at day 2 in male rats.; assay type: functional; settings: route intraperitoneal; in short: as §3
Rattus norvegicus [15] = assay: Change in liver weight determined in male rats on day 2 after ip administration of 100 mg/kg; expressed as liver weight (g/100 g of body weight); assay type: functional; settings: route intraperitoneal; in short: as §3
[16] = Toxic dose determined in mice using MES test procedure. (Phase II); assay type: toxicity; settings: mouse, in vivo
Mus musculus [17] = assay: Effective dose for anticonvulsant activity determined in mice using subcutaneous Met test procedure. (Phase II); assay type: functional; settings: sc
[18] = Toxic dose determined in rats using MES test procedure. (Phase VIA); assay type: toxicity; settings: rat, in vivo; in short: as §2
Mus musculus [19] = organism: Mus musculus; assay: Effective dose for anticonvulsant activity determined in mice using MES test procedure. (Phase II); assay type: functional
Rattus norvegicus [20] = assay: Anticonvulsant activity determined in rats at an oral dose of 50 mg/kg of phase VIA trials; active; assay type: functional

In the case of `COC(=O)[C@@H]1C(=O)C=C(Nc2ccccc2C)C[C@H]1C`, the Anticonvulsant activity (Mus musculus [1]) is reported as 3.

Compound `COC(=O)[C@@H]1C(=O)C=C(Nc2ccccc2Br)C[C@H]1C` has an Anticonvulsant activity (Mus musculus [1]) of 3.

`CCOC(=O)[C@@H]1C(=O)C=C(Nc2ccc(Cl)cc2Cl)C[C@H]1C` showed an Anticonvulsant activity (Mus musculus [2]) of 1.

Compound `COC(=O)[C@@H]1C(=O)C=C(Nc2ccccc2C(F)(F)F)C[C@H]1C` has an Anticonvulsant activity (Mus musculus [3]) of 2.

`COC(=O)[C@@H]1C(=O)C=C(Nc2ccccc2Cl)C[C@H]1C` showed an Anticonvulsant activity (Mus musculus [2]) of 1.

Work on `COC(=O)[C@@H]1C(=O)C=C(Nc2cc(OC)ccc2Cl)C[C@H]1C` yielded an Anticonvulsant activity (Mus musculus [3]) of 2.

In the case of `COC(=O)[C@@H]1C(=O)C=C(Nc2ccc(Cl)c(Cl)c2Cl)C[C@H]1C`, the Anticonvulsant activity (Mus musculus [1]) is reported as 3.

In the case of `CCOC(=O)[C@@H]1C(=O)C=C(Nc2cc(Cl)c(Cl)c(Cl)c2)C[C@H]1C`, the Anticonvulsant activity (Mus musculus [3]) is reported as 2.

`COC(=O)[C@@H]1C(=O)C=C(Nc2cc(Cl)c(Cl)cc2Cl)C[C@H]1C` gave an Anticonvulsant activity (Mus musculus [2]) of 1.

With `COC(=O)[C@@H]1C(=O)C=C(Nc2cc(Cl)cc(Cl)c2)C[C@H]1C` the Anticonvulsant activity (Mus musculus [1]) was 3.

With `COC(=O)[C@@H]1C(=O)C=C(NNc2ccccc2)C[C@H]1C` the Anticonvulsant activity (Mus musculus [3]) was 2 and the Anticonvulsant activity (Rattus norvegicus [4]) was 2.

Compound `COC(=O)[C@@H]1C(=O)C=C(Nc2cc(C)ccc2OC)C[C@H]1C` has an Anticonvulsant activity (Mus musculus [3]) of 2.

`CCC1(c2ccccc2)C(=O)NC(=O)NC1=O` [PHENOBARBITAL] showed an IC50 [5] of 2.5 µM.

Work on `COC(=O)[C@@H]1C(=O)C=C(Nc2ccc(Cl)cc2)C[C@H]1C` yielded an ED50 (Rattus norvegicus [6]) of 5.8 mg/kg, an Activity (Rattus norvegicus [7]) of 0.35 and an Activity (Rattus norvegicus [8]) of 14%. The IC50 [5] was 489 µM, the Activity (Rattus norvegicus [9]) was 14% and the Urine volume (Rattus norvegicus [10]) was 13.8 mL. For the same compound, the ED50 (Rattus norvegicus [11]) was > 190 mg/kg, the ALT/GPT (Rattus norvegicus [12]) was 25 U/L and the Urine volume (Rattus norvegicus [13]) was 9.6 mL. For the same compound, the Urine volume (Rattus norvegicus [14]) was 10.2 mL, the Activity (Rattus norvegicus [15]) was 4.16 and the TD50 [16] was 255 mg/kg. For the same compound, the ED50 (Mus musculus [17]) was > 254 mg/kg and the TD50 [18] was > 380 mg/kg.

`COC(=O)[C@@H]1C(=O)C=C(Nc2c(Cl)cccc2Cl)C[C@H]1C` showed an Anticonvulsant activity (Mus musculus [1]) of 3.

With `COC(=O)[C@@H]1C(=O)C=C(Nc2ccccc2[N+](=O)[O-])C[C@H]1C` the Anticonvulsant activity (Mus musculus [3]) was 2.

Compound `CCOC(=O)[C@@H]1C(=O)C=C(Nc2c(Cl)cccc2Cl)C[C@H]1C` has an Anticonvulsant activity (Mus musculus [1]) of 3.

`COC(=O)[C@@H]1C(=O)C=C(Nc2ccc(OC(F)(F)F)cc2)C[C@H]1C` showed an ED50 (Rattus norvegicus [6]) of 9.3 mg/kg, an IC50 [5] of 170 µM and an ED50 (Mus musculus [19]) of 22.4 mg/kg. The ED50 (Rattus norvegicus [11]) was > 79 mg/kg, the TD50 [16] was 122 mg/kg and the ED50 (Mus musculus [17]) was 114 mg/kg. The TD50 [18] was > 158 mg/kg.

Work on `COC(=O)[C@@H]1C(=O)C=C(Nc2ccc(Cl)cn2)C[C@H]1C` yielded an Anticonvulsant activity (Rattus norvegicus [20]) of 1 and an Anticonvulsant activity (Mus musculus [2]) of 1.

Work on `COC(=O)[C@@H]1C(=O)C=C(Nc2ccccc2O)C[C@H]1C` yielded an Anticonvulsant activity (Mus musculus [1]) of 3.

Work on `COC(=O)[C@@H]1C(=O)C=C(Nc2ccccc2I)C[C@H]1C` yielded an Anticonvulsant activity (Mus musculus [2]) of 1.

Compound `CCOC(=O)[C@@H]1C(=O)C=C(Nc2cc(Cl)ccc2Cl)C[C@H]1C` has an Anticonvulsant activity (Mus musculus [1]) of 3.

For `CCOC(=O)[C@@H]1C(=O)C=C(Nc2ccccc2N)C[C@H]1C`, the Anticonvulsant activity (Mus musculus [1]) was 3.

`COC(=O)[C@@H]1C(=O)C=C(Nc2ccccc2S(N)(=O)=O)C[C@H]1C` showed an Anticonvulsant activity (Mus musculus [1]) of 3.
